The other results are listed elsewhere or left out. Unmarked numbers belong to inactive results. Activity calls are given as the source filed them.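 Rule for the calls: active = inhibition above the hit cutoff derived for the primary screen (cut at about 15% in these data); inactive = the rest.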

As usually defined, the inhibition is the change of the read-out against control, counted positive when it falls.

The target of the test is Serine hydrolase RBBP9 (Homo sapiens) (UniProt O75884). The experiment in a line: RBBP9 serine hydrolase blockers re-tested – biochemical, fluorescence polarization, FP-Rh probe, triplicate, confirmation (AID 1537).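 Note: 0% = RBBP9 with DMSO and 100% = wells lacking RBBP9 protein.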 To be noted: recombinant RBBP9, FP-Rh probe fluorescence polarization; at 7.94 µM; active compounds read high. Put shortly: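 Test system – RBBP9 serine hydrolase enzyme, human · Amount – RBBP9 at 2.5 µM in dispensed enzyme solution · Buffer or medium – Tris/NaCl/Pluronic buffer, pH 8.0 · Reagent – FP-Rh probe · Dosing – single compound dose, 7.94 µM final · Timing – 30 min preincubation at 25 °C, 45 min probe labelling · Technique – fluorescence polarization, 525/598 nm · Replicates – triplicate wells per compound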
Chain of Serine hydrolase RBBP9 (Homo sapiens) (O75884 whole entry, looked up): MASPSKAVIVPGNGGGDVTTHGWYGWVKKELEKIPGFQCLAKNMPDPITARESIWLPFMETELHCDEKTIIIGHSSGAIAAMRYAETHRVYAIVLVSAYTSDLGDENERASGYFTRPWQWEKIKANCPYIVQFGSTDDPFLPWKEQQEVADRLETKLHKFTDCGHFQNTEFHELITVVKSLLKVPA
On the technique in general: In fluorescence polarisation assays a small probe gives low polarisation when free and higher when bound to something large.
Consider `O=c1[nH]n(-c2ccc([N+](=O)[O-])cc2)c(=O)c2ccccc12`, for which the inhibition is 20.4% (active).

As for `Cc1ccc(NC(=O)CN2CCC(C(N)=O)CC2)cc1[N+](=O)[O-]`, the inhibition is 2.36%.

On to `COc1ccc(NS(=O)(=O)c2cc(NC(=O)CC(=O)c3ccc([N+](=O)[O-])cc3)ccc2C)cc1`, for which the inhibition was -3.45%.

Take `Oc1ccc(N=Cc2sc3ccccc3c2Cl)cc1`: the inhibition is 12.5%.

As to `CCC(=O)N1CCCc2ccccc21`, the inhibition was 0.8%.

Take `CCc1ccccc1NC1c2ccccc2C(=O)N1c1cccnc1` (stereo not drawn): the inhibition was 3.9%.

As to `O=C1C=CC(=O)N1c1ccc(N2CCCCC2)cc1`, the inhibition was 25.9% (active).

Turning to `CCN(CC)C(=O)N1CCN(C(=O)c2ccc(C)cn2)CC1`, the inhibition is 9.27%.

Turning to `CC1=NOC(=O)/C1=C\c1ccccc1`, the inhibition is 4.74%.

Turning to `CCC(=O)c1ccc(OCC(O)CN2CCN(c3cccc(C(F)(F)F)c3)CC2)cc1` (stereo not drawn), the inhibition is 7.26%.

As to `Cc1cc([N+](=O)[O-])nn1Cc1ccc(F)cc1`, the inhibition was 11.8%.

On to `Cn1sc(=O)c2cc(S(=O)(=O)NC3CC3)ccc21`, for which the inhibition is 26.9% (active).

As for `C=CS(=O)c1sc(Cl)c(N2CCOCC2)c1[N+](=O)[O-]` (stereo not drawn), the inhibition is 34.7% (active).

As for `Cc1cc(F)ccc1S(=O)(=O)N1CCCOC1CNC(=O)C(=O)NCCC1=CCCCC1` (stereo not drawn), the inhibition is 10.6%.

Consider `O=[N+]([O-])c1c(NCCO)cc(Sc2nc3ccccc3s2)c2nonc12`, for which the inhibition is 45.7% (active).

In the case of `COc1cccc(NC(=O)c2ccc3c(SCC(=O)O)c4c(nc3c2)CCCC4)c1`, the inhibition was 6.99%.

Turning to `COc1ccc(-n2nnnc2SCc2nc(N)nc(N3CCOCC3)n2)cc1`, the inhibition is 3.53%.

On to `COCCN(Cc1nc(-c2ccc(C(F)(F)F)cc2)no1)C(C)C`, for which the inhibition is 1.94%.

In the case of `COc1cc(C2C(C(=O)OCCC#N)=C(C)NC3=C2S(=O)(=O)c2ccccc23)cc(OC)c1OC` (stereo not drawn), the inhibition is 1.17%.

For the compound `Nn1c(Cc2cccc3ccccc23)nnc1SCC(=O)N1CC(=O)Nc2ccccc21`, the inhibition is 6.4%.

`COc1ccc2c(c1)C(C)=CC(C)(C)N2C(=O)Nc1ccccc1`: the inhibition is 2.49%.

In the case of `CCOc1ccc2[nH]c(=O)c(C(c3nnnn3CCOC)N3CCOCC3)cc2c1` (stereo not drawn), the inhibition was 1.76%.

For the compound `CC(C)OCCCNC(=O)CNC(=O)c1cccs1`, the inhibition is 11%.

As to `COc1cc(/C=N/NC(=O)Nc2ccccc2)ccc1OCCOc1ccccc1C`, the inhibition was 0.38%.

Take `COc1ccc(N2C(=O)C3CCCN3C2c2cc(OC)c(OC)cc2OC)cc1` (stereo not drawn): the inhibition is 3.25%.

In the case of `O=C(CCCC(=O)N(CC(=O)NC1CCCC1)Cc1ccccc1Cl)Nc1ccccn1`, the inhibition is 1.03%.

Consider `Cc1ccnc(-n2sc3ccccc3c2=O)n1`, for which the inhibition is 72.8% (active).

Consider `C/C(=N/Nc1nc(-c2ccccc2)c(CC(=O)O)s1)c1ccccc1`, for which the inhibition was 31.2% (active).

(Values after PubChem BioAssay AID1537 (The Scripps Research Institute Molecular Screening Center, 2009).)
